hERG rescue: compounds protecting human hERG from proarrhythmic drug block. Q12809. CHO-hERG, FluxOR thallium flux, dofetilide IC70 present. activation (rescue from dofetilide block), less the hit threshold, % at 10 µM. actives 0.51% (n = 310,000). AID 1511;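 active = activation above the mean of controls blocked by dofetilide plus 5 SD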;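 note: thallium influx through hERG after potassium depolarization seen as dye fluorescence rise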
KCNQ1 inh: human KCNQ1 channel inhibition | AID 2642 | actives 1.3% (n = 310,000) | CHO-K1 KCNQ1, FluxOR thallium flux fluorescence; stronger effect = higher value | B-score at 10 µM;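 active = compounds whose thallium flux B-score, printed positive for inhibition, exceeds three library SD while starting fluorescence stays within three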;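 note: channel opened by potassium depolarization with thallium stimulus after 20 min compound exposure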
Kir21 inh: inhibitors of mouse Kir2.1 inward-rectifier potassium channel; P35561; HEK293-Kir2.1, FluxOR thallium flux fluorescence; stronger effect = lower value; B-score at 10 µM; actives 0.85% (n = 310,000); AID 1672;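 active = fluorescence ratio B-score at or below minus 3 SD of library scores, with starting-brightness B-score within 2 SD, cut at about -4.2 in these data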;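 note: channel flux triggered by added potassium and thallium sulfate stimulus; B-score of peak minus minimum fluorescence over baseline after thallium stimulus; more negative B-score means stronger Kir2.1 block with less thallium influx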
KCNK3 block: human KCNK3 channel inhibition, primary screen; CHO-KCNK3 thallium flux, FluxOR fluorescence; stronger effect = lower value; B-score at 10 µM; actives 0.84% (n = 340,000);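 active = B-score under library mean minus 4 SD, starting fluorescence ratio at most library mean plus 5 SD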;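 note: more negative B-score means stronger inhibition of thallium flux through KCNK3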
KCNQ1 act: potentiates or activates the human KCNQ1 potassium channel; P51787; CHO-K1 KCNQ1, thallium flux FluxOR fluorescence; stronger effect = higher value; B-score at 10 µM; actives 0.35% (n = 310,000); AID 2648;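 active = fluorescence ratio B-score, a plate-corrected score, at least three library SD, with initial intensity B-score within 5 SD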
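assay system = CHO-K1 cells stably expressing KCNQ1 | medium = assay buffer, equal DMSO in all wells | timing = 37 °C overnight plating, 90-min dark dye load, 20-min compound pretreatment | measured by = kinetic FluxOR thallium fluorescence, 10-s 1-Hz baseline, 110-s post-stimulus read | measure = fluorescence change relative to baseline, converted to B score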
KCNK9 inh: blocks the human KCNK9 two-pore domain potassium channel; Q9NPC2; HEK293 KCNK9, FluxOR thallium flux fluorescence; stronger effect = lower value; B-score at 10 µM; actives 1.2% (n = 310,000); AID 488922;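 active = ratio B-score over 3 SD below the library mean, with starting fluorescence within 5 SD of its mean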;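 note: negative B-score means less thallium flux so channel inhibition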
KCNQ1 inh valid: confirmation of human KCNQ1 potassium channel inhibitors | shares compounds with KCNQ1 inh | KCNQ1 cell line, FluxOR thallium flux fluorescence | inhibition, % at 10 µM | actives 93% (n = 1,600);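 active = primary screen active, with duplicate mean exceeding buffer control mean plus 3 SD of buffer wells, cut at about 28% in these data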
CHO KCNQ1 ctr: KCNQ1 inhibitor counter-screen hit in parental CHO cells; shares compounds with KCNQ1 inh; fluorescence ratio (Tl flux) at 10 µM; AID 588366; actives 21% (n = 1,600); parental CHO-K1, FluxOR thallium flux fluorescence ratio; stronger effect = lower value; zero means no signal rise above baseline;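 active = mean of duplicate thallium-flux fluorescence ratios in parental host cells more than 5 SD below the buffer control mean, cut at about 0.38 in these data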;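 note: ratio is peak minus minimum fluorescence divided by baseline fluorescence; actives read low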
KCNQ1 ephys val: blocks human KCNQ1 current in automated patch clamp | actives 20% (n = 490) | KCNQ1-CHO cells | shares compounds with KCNQ1 inh | calls only at 10 µM | AID 624120;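 active = KCNQ1 current drop exceeding 3 SD of negative control wells, seen in both duplicate runs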;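 note: steady state current during a 2 s step from -80 to +40 mV; negative values mean current inhibition and positive values mean potentiation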
KCNQ2 spec: selectivity of KCNQ1 inhibitors: inhibition of rat KCNQ2 channel. shares compounds with KCNQ1 inh. KCNQ2 cells, FluxOR thallium flux fluorescence. inhibition, % at 10 µM. actives 71% (n = 1,600). AID 651746;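 active = mean percent inhibition of the KCNQ2 thallium signal more than 5 SD above the buffer-only control wells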;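 note: KCNQ2 expressed in CHO cells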
KCNQ1 KCNE1 spec: human KCNQ1/KCNE1 inhibition in KCNQ1 specificity screen | shares compounds with KCNQ1 inh | KCNQ1/KCNE1 cells, FluxOR thallium flux fluorescence | inhibition, % at 10 µM | actives 77% (n = 1,600);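 active = mean percent inhibition of duplicate wells above the buffer-only control mean plus 3 SD of those controls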
Target sequence (P51787 whole entry, looked up): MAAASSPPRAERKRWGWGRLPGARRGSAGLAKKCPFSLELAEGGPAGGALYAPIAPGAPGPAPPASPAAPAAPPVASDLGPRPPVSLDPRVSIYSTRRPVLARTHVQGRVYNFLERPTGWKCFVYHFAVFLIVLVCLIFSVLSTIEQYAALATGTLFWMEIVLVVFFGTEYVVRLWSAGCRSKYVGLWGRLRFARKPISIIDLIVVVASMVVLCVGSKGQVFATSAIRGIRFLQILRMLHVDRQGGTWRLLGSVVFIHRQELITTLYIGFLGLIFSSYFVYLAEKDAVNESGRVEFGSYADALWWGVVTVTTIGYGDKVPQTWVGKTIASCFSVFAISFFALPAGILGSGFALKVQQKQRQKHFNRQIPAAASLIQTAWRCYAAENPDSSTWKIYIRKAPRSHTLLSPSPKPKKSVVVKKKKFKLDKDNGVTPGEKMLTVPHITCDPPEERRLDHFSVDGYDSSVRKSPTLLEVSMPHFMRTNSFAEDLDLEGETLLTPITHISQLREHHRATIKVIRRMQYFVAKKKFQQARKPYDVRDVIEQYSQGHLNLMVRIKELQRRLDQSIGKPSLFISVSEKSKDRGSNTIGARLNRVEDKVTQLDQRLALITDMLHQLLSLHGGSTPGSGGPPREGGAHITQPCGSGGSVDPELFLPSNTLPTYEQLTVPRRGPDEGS
KCNK9 inh conf: human KCNK9 inhibitor confirmation. shares compounds with KCNK9 inh. HEK293 KCNK9 cells, FluxOR thallium flux fluorescence. inhibition, % at 10 µM. actives 43% (n = 4,900);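 active = thallium signal inhibited by more than 5 SD of the compound-free buffer control wells, on both duplicate plates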
Kir2-1 spec: selectivity of KCNK9 modulators against mouse Kir2.1. AID 492993. Kir2.1 cells, FluxOR thallium flux fluorescence. inhibition, % at 10 µM. shares compounds with KCNK9 inh. actives 4% (n = 4,900);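 active = thallium signal drop more than 5 SD beyond the mean of the no-compound control wells, seen in both duplicate plates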;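 note: signal is fluorescence rise after thallium addition divided by baseline fluorescence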
HEK293 Tl ctr: second check of KCNK9 modulator effects in non-induced HEK293 cells. inhibition, % at 10 µM. shares compounds with KCNK9 inh. actives 40% (n = 4,900). FluxOR thallium flux. AID 492997;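 active = thallium signal drop beyond 5 SD of the untreated control mean, on both duplicate plates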
KCNK3 confirm: human KCNK3 channel inhibition, confirmation assay; CHO-KCNK3 thallium flux, FluxOR fluorescence; 0% buffer, 100% carvedilol maximal block; ratio percent of control, % at 10 µM; shares compounds with KCNK3 block; actives 99% (n = 2,400);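 active = ratio percent of control, averaged over triplicates, above buffer control mean plus 5 SD, cut at about 64% in these data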;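 note: ratio is the fluorescence rise from min to max over baseline after thallium stimulus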
KCNK3 uninduced: activity in cells without induced KCNK3 expression; shares compounds with KCNK3 block; non-induced KCNK3 parental cells, FluxOR thallium flux; stronger effect = lower value; thallium flux ratio (lower = more inhibition) at 10 µM; actives 40% (n = 2,400); AID 651747;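 active = thallium flux ratio, averaged over three wells, more than 5 SD below the buffer control mean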;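 note: host cells are CHO cells without KCNK3 induction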
Large screens that a line does not name were inactive (follow-up assays come after a bar, where shown). A selection: hits, their analogues and other compounds. The true share with any hit is near 3.7%.

Cc1sc2ncnc(N3CCC(C(=O)Nc4cc(Cl)ccc4Cl)CC3)c2c1C	KCNQ1 inh 11, KCNK3 block -10 | KCNQ1 inh valid 71 | CHO KCNQ1 ctr inactive | KCNQ2 spec 123% | KCNQ1 KCNE1 spec 99% | KCNK3 confirm 127 | KCNK3 uninduced 0.13
C=C(C)COc1ccc(-c2ncncc2-c2ccc(Br)cc2)c(O)c1	none | KCNK9 inh conf inactive | Kir2-1 spec inactive | HEK293 Tl ctr inactive
Cc1cccc(NS(=O)(=O)c2ccc(C)c(C(=O)N(C)C3CCN(C)CC3)c2)c1	none (no result: hERG rescue, KCNQ1 inh, Kir21 inh, KCNQ1 act, KCNK9 inh)
Cc1cccc(C)c1NC(=O)c1cccc2c1C(=O)N(C1CCCCC1)C2	KCNQ1 inh 6, KCNK3 block -15.4, KCNK9 inh -19.3 | KCNQ1 inh valid 74.5 | CHO KCNQ1 ctr inactive | KCNQ2 spec 104.7% | KCNQ1 KCNE1 spec 129.0% | KCNK9 inh conf 52.5% | Kir2-1 spec inactive | HEK293 Tl ctr 36.0% | KCNK3 confirm 125.7 | KCNK3 uninduced 0.154
CC(C)CC(OC(=O)c1ccco1)C(=O)NC1CCCC1 (stereo not drawn)	none
Cc1cc(C)n(Cc2ccc(Cl)cc2Cl)c(=O)c1S(=O)(=O)c1ccccc1	KCNQ1 inh 8, KCNK9 inh -12 | KCNQ1 inh valid 81 | CHO KCNQ1 ctr inactive | KCNQ2 spec 81% | KCNQ1 KCNE1 spec 102% | KCNK9 inh conf 56% | Kir2-1 spec inactive | HEK293 Tl ctr 42%
CC1(C)Cc2c(sc3ncnc(NN)c23)CO1	none
C/C(=N\NC(=S)NCc1ccccc1)c1ccc(C(C)(C)C)cc1	none | KCNK9 inh conf inactive | Kir2-1 spec inactive | HEK293 Tl ctr inactive
COCC(C)NC(=O)c1cc2cccc([N+](=O)[O-])c2[nH]1 (stereo not drawn)	none
O=C(Nc1ccc(OC(F)F)c(Cl)c1)c1cccc(OC(F)F)c1	KCNQ1 inh 12, KCNK3 block -11, KCNK9 inh -12 | KCNQ1 inh valid 106 | CHO KCNQ1 ctr inactive | KCNQ1 ephys val active | KCNQ2 spec inactive | KCNQ1 KCNE1 spec 43% | KCNK9 inh conf 54% | Kir2-1 spec inactive | HEK293 Tl ctr inactive | KCNK3 confirm 120 | KCNK3 uninduced inactive
Cc1cccc(C)c1OC1(c2ccccc2)OC(=O)c2ccccc21 (stereo not drawn)	KCNQ1 inh 9, KCNK9 inh -19 | KCNQ1 inh valid 106 | CHO KCNQ1 ctr inactive | KCNQ1 ephys val inactive | KCNQ2 spec 98% | KCNQ1 KCNE1 spec 138% | KCNK9 inh conf 55% | Kir2-1 spec 32% | HEK293 Tl ctr 44%
N#Cc1c(C(F)(F)F)cc(=O)n2c1[nH]c1ccccc12	KCNQ1 inh 6 | KCNQ1 inh valid 38.5 | CHO KCNQ1 ctr inactive | KCNQ2 spec 107.0% | KCNQ1 KCNE1 spec inactive
O=C(c1sc2ccccc2c1Cl)N1CCN(c2ncccn2)CC1	none
COc1ccc(C2c3[nH]c4ccccc4c3CCN2Cc2ccoc2)c(F)c1 (stereo not drawn)	none | KCNK9 inh conf inactive | Kir2-1 spec inactive | HEK293 Tl ctr inactive
CC(=O)c1c(C)[nH]c(C(=O)Nc2cccc(S(=O)(=O)N(C)c3ccccc3)c2)c1C	KCNQ1 inh 16, KCNK3 block -10.9, KCNK9 inh -8.61 | KCNQ1 inh valid 128.0 | CHO KCNQ1 ctr 0.354 | KCNQ2 spec 143.0% | KCNQ1 KCNE1 spec 184.0% | KCNK9 inh conf inactive | Kir2-1 spec inactive | HEK293 Tl ctr 35.5% | KCNK3 confirm 133.3 | KCNK3 uninduced 0.123
O=c1c2c(nc(NCCO)n1CC1CCCCC1)-c1ccccc1CC21CCCC1	KCNQ1 inh 6, KCNK3 block -16.3, KCNK9 inh -7.4 | KCNQ1 inh valid 91.0 | CHO KCNQ1 ctr inactive | KCNQ1 ephys val inactive | KCNQ2 spec 104.0% | KCNQ1 KCNE1 spec inactive | KCNK3 confirm 114.7 | KCNK3 uninduced 0.158
CCN(CC)C(=O)COc1coc(CN2CCN(c3ccccc3)CC2)cc1=O	none
O=C(Nc1cccc(Cl)c1)Nc1cc(S(=O)(=O)N2CCCCC2)ccc1Cl	KCNQ1 inh 8 | KCNQ1 inh valid 104 | CHO KCNQ1 ctr inactive | KCNQ2 spec 67% | KCNQ1 KCNE1 spec 105% | KCNK9 inh conf inactive | Kir2-1 spec inactive | HEK293 Tl ctr inactive
O=C(O)c1ccccc1C(=O)Nc1ccc(Oc2cccc3ccccc23)cc1	none
Cc1ccc(NC(=O)Nc2ccc(F)c(Cl)c2)cc1	KCNQ1 inh 8 | KCNQ1 inh valid 78 | CHO KCNQ1 ctr inactive | KCNQ2 spec inactive | KCNQ1 KCNE1 spec 44%
Cc1sc2ncnc(N3CCC(C(=O)Nc4ccccc4C(C)(C)C)CC3)c2c1C	none
N#Cc1ccc(-c2ccc(Cl)cc2)nc1SCC(=O)c1cccc(Cl)c1	none

Compound activity from PubChem.
